From ChEMBL document CHEMBL3576819, “Design, synthesis, biological evaluation and molecular docking studies of phenylpropanoid derivatives as potent anti-hepatitis B virus agents” (Eur J Med Chem, 2015)

Tests used:
[1] = Cytotoxicity against human HepG2.2.15 cells assessed as cell death after 9 days by MTT assay; type: cell-based, HepG2 2.2.15
How it was run: (§1)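 HepG2.2.15 cells (MEM, 10% FBS, 380 µg/ml G418, 37 °C, 5% CO2) seeded at 1×10^5 cells/ml, cultured 24 h, then exposed to various drug concentrations; drug-containing medium renewed every 3 d. OD read at 450 nm after 9 days; percent cell death calculated; CC50 = concentration killing 50% of cells. Means of at least two experiments.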

Hepatitis B virus [2] = test: Antiviral activity against Hepatitis B virus infected in human HepG2.2.15 cells assessed as inhibition of HBsAg secretion by ELISA; type: functional, organism-based; settings: HepG2 2.2.15
How it was run: (§2)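 HepG2.2.15 cells (MEM, 10% FBS, 380 µg/ml G418) seeded at 1×10^5 cells/ml, held 24 h at 37 °C, then treated with various drug concentrations; medium with drug renewed every 3 d for up to 9 d. Culture medium sampled on days 3, 6 and 9, stored at -20 °C, and assayed for secreted antigen. Lamivudine as positive control; IC50 = 50% inhibition of secretion; means of at least two experiments.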

[3] = Selectivity index, ratio of CC50 for human HepG2.2.15 cells to IC50 for Hepatitis B virus infected in human HepG2.2.15 cells assessed as inhibition of HBsAg secretion; type: functional
How it was run: (§3)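 Selectivity index computed as CC50/IC50, with CC50 from cell death of HepG2.2.15 cells after 9 days of treatment (OD 450 nm) and IC50 from 50% inhibition of HBeAg or HBsAg secretion in the same cells; medium with drug renewed every 3 d.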

Hepatitis B virus [4] = test: Antiviral activity against Hepatitis B virus infected in human HepG2.2.15 cells assessed as inhibition of HBeAg secretion by ELISA; type: functional, organism-based; settings: HepG2 2.2.15; how it was run: as §2
[5] = Selectivity index, ratio of CC50 for human HepG2.2.15 cells to IC50 for Hepatitis B virus infected in human HepG2.2.15 cells assessed as inhibition of HBeAg secretion; type: functional; how it was run: as §3
Hepatitis B virus [6] = test: Antiviral activity against Hepatitis B virus infected in human HepG2.2.15 cells assessed as inhibition of HBsAg secretion at 300 uM after 3 days by ELISA; type: functional; settings: HepG2 2.2.15, 72 h; how it was run: as §2
Hepatitis B virus [7] = test: Antiviral activity against Hepatitis B virus infected in human HepG2.2.15 cells assessed as inhibition of HBsAg secretion at 150 uM after 3 days by ELISA; type: functional; settings: HepG2 2.2.15, 72 h; how it was run: as §2
Hepatitis B virus [8] = test: Antiviral activity against Hepatitis B virus infected in human HepG2.2.15 cells assessed as inhibition of HBsAg secretion at 75 uM after 3 days by ELISA; type: functional; settings: HepG2 2.2.15, 72 h; how it was run: as §2
Hepatitis B virus [9] = test: Antiviral activity against Hepatitis B virus infected in human HepG2.2.15 cells assessed as inhibition of HBsAg secretion at 37.5 uM after 3 days by ELISA; type: functional; settings: HepG2 2.2.15, 72 h; how it was run: as §2
Hepatitis B virus [10] = test: Antiviral activity against Hepatitis B virus infected in human HepG2.2.15 cells assessed as inhibition of HBsAg secretion at 300 uM after 6 days by ELISA; type: functional; settings: HepG2 2.2.15, 144 h; how it was run: as §2
Hepatitis B virus [11] = test: Antiviral activity against Hepatitis B virus infected in human HepG2.2.15 cells assessed as inhibition of HBsAg secretion at 150 uM after 6 days by ELISA; type: functional; settings: HepG2 2.2.15, 144 h; how it was run: as §2
Hepatitis B virus [12] = test: Antiviral activity against Hepatitis B virus infected in human HepG2.2.15 cells assessed as inhibition of HBsAg secretion at 75 uM after 6 days by ELISA; type: functional; settings: HepG2 2.2.15, 144 h; how it was run: as §2
Hepatitis B virus [13] = test: Antiviral activity against Hepatitis B virus infected in human HepG2.2.15 cells assessed as inhibition of HBsAg secretion at 37.5 uM after 6 days by ELISA; type: functional; settings: HepG2 2.2.15, 144 h; how it was run: as §2
Hepatitis B virus [14] = test: Antiviral activity against Hepatitis B virus infected in human HepG2.2.15 cells assessed as inhibition of HBsAg secretion at 300 uM after 9 days by ELISA; type: functional; settings: HepG2 2.2.15, 216 h; how it was run: as §2
Hepatitis B virus [15] = test: Antiviral activity against Hepatitis B virus infected in human HepG2.2.15 cells assessed as inhibition of HBsAg secretion at 150 uM after 9 days by ELISA; type: functional; settings: HepG2 2.2.15, 216 h; how it was run: as §2
Hepatitis B virus [16] = test: Antiviral activity against Hepatitis B virus infected in human HepG2.2.15 cells assessed as inhibition of HBsAg secretion at 75 uM after 9 days by ELISA; type: functional; settings: HepG2 2.2.15, 216 h; how it was run: as §2
Hepatitis B virus [17] = test: Antiviral activity against Hepatitis B virus infected in human HepG2.2.15 cells assessed as inhibition of HBsAg secretion at 37.5 uM after 9 days by ELISA; type: functional; settings: HepG2 2.2.15, 216 h; how it was run: as §2
Hepatitis B virus [18] = test: Antiviral activity against Hepatitis B virus infected in human HepG2.2.15 cells assessed as cell survival at 300 uM after 9 days (reference value: 100%); type: functional; settings: HepG2 2.2.15, 216 h; how it was run: as §1
Hepatitis B virus [19] = test: Antiviral activity against Hepatitis B virus infected in human HepG2.2.15 cells assessed as cell survival at 150 uM after 9 days (reference value: 100%); type: functional; settings: HepG2 2.2.15, 216 h; how it was run: as §1
Hepatitis B virus [20] = test: Antiviral activity against Hepatitis B virus infected in human HepG2.2.15 cells assessed as cell survival at 75 uM after 9 days (reference value: 100%); type: functional; settings: HepG2 2.2.15, 216 h; how it was run: as §1
Hepatitis B virus [21] = test: Antiviral activity against Hepatitis B virus infected in human HepG2.2.15 cells assessed as cell survival at 37.5 uM after 9 days (reference value: 100%); type: functional; settings: HepG2 2.2.15, 216 h; how it was run: as §1
Hepatitis B virus [22] = test: Antiviral activity against Hepatitis B virus infected in human HepG2.2.15 cells assessed as inhibition of HBeAg secretion at 300 uM after 3 days by ELISA; type: functional; settings: HepG2 2.2.15, 72 h; how it was run: as §2
Hepatitis B virus [23] = test: Antiviral activity against Hepatitis B virus infected in human HepG2.2.15 cells assessed as inhibition of HBeAg secretion at 150 uM after 3 days by ELISA; type: functional; settings: HepG2 2.2.15, 72 h; how it was run: as §2
Hepatitis B virus [24] = test: Antiviral activity against Hepatitis B virus infected in human HepG2.2.15 cells assessed as inhibition of HBeAg secretion at 75 uM after 3 days by ELISA; type: functional; settings: HepG2 2.2.15, 72 h; how it was run: as §2
Hepatitis B virus [25] = test: Antiviral activity against Hepatitis B virus infected in human HepG2.2.15 cells assessed as inhibition of HBeAg secretion at 37.5 uM after 3 days by ELISA; type: functional; settings: HepG2 2.2.15, 72 h; how it was run: as §2
Hepatitis B virus [26] = test: Antiviral activity against Hepatitis B virus infected in human HepG2.2.15 cells assessed as inhibition of HBeAg secretion at 300 uM after 6 days by ELISA; type: functional; settings: HepG2 2.2.15, 144 h; how it was run: as §2
Hepatitis B virus [27] = test: Antiviral activity against Hepatitis B virus infected in human HepG2.2.15 cells assessed as inhibition of HBeAg secretion at 150 uM after 6 days by ELISA; type: functional; settings: HepG2 2.2.15, 144 h; how it was run: as §2
Hepatitis B virus [28] = test: Antiviral activity against Hepatitis B virus infected in human HepG2.2.15 cells assessed as inhibition of HBeAg secretion at 75 uM after 6 days by ELISA; type: functional; settings: HepG2 2.2.15, 144 h; how it was run: as §2
Hepatitis B virus [29] = test: Antiviral activity against Hepatitis B virus infected in human HepG2.2.15 cells assessed as inhibition of HBeAg secretion at 37.5 uM after 6 days by ELISA; type: functional; settings: HepG2 2.2.15, 144 h; how it was run: as §2
Hepatitis B virus [30] = test: Antiviral activity against Hepatitis B virus infected in human HepG2.2.15 cells assessed as inhibition of HBeAg secretion at 300 uM after 9 days by ELISA; type: functional; settings: HepG2 2.2.15, 216 h; how it was run: as §2
Hepatitis B virus [31] = test: Antiviral activity against Hepatitis B virus infected in human HepG2.2.15 cells assessed as inhibition of HBeAg secretion at 150 uM after 9 days by ELISA; type: functional; settings: HepG2 2.2.15, 216 h; how it was run: as §2
Hepatitis B virus [32] = test: Antiviral activity against Hepatitis B virus infected in human HepG2.2.15 cells assessed as inhibition of HBeAg secretion at 75 uM after 9 days by ELISA; type: functional; settings: HepG2 2.2.15, 216 h; how it was run: as §2
Hepatitis B virus [33] = test: Antiviral activity against Hepatitis B virus infected in human HepG2.2.15 cells assessed as inhibition of HBeAg secretion at 37.5 uM after 9 days by ELISA; type: functional; settings: HepG2 2.2.15, 216 h; how it was run: as §2

Compound | CC50 at 216 h [1] | IC50 (Hepatitis B virus [2]) | Ratio CC50/IC50 [3] | IC50 (Hepatitis B virus [4]) | Ratio CC50/IC50 [5] | inhibition at 300 µM (Hepatitis B virus [6]) | inhibition at 150 µM (Hepatitis B virus [7]) | inhibition at 75 µM (Hepatitis B virus [8]) | inhibition at 37.5 µM (Hepatitis B virus [9]) | inhibition at 300 µM (Hepatitis B virus [10]) | inhibition at 150 µM (Hepatitis B virus [11]) | inhibition at 75 µM (Hepatitis B virus [12]) | inhibition at 37.5 µM (Hepatitis B virus [13]) | inhibition at 300 µM (Hepatitis B virus [14]) | inhibition at 150 µM (Hepatitis B virus [15]) | inhibition at 75 µM (Hepatitis B virus [16]) | inhibition at 37.5 µM (Hepatitis B virus [17]) | viability at 300 µM (Hepatitis B virus [18]) | viability at 150 µM (Hepatitis B virus [19]) | viability at 75 µM (Hepatitis B virus [20]) | further results
COc1ccc(/C=C/C(=O)O/N=C/c2ccco2)cc1OC | 624 µM | 191 µM | 3.26 | 202 µM | 3.1 | 47.2% | 39.7% | 33.6% | 19.9% | 53.8% | 44.2% | 36.5% | 20.8% | 55% | 47.3% | 39.4% | 21.2% | 103% | 114% | 120% | viability at 37.5 µM (Hepatitis B virus [21]): 128%; inhibition at 300 µM (Hepatitis B virus [22]): 41.8%; inhibition at 150 µM (Hepatitis B virus [23]): 30.4%; inhibition at 75 µM (Hepatitis B virus [24]): 18.2%; inhibition at 37.5 µM (Hepatitis B virus [25]): 14.1%; inhibition at 300 µM (Hepatitis B virus [26]): 48.8%; inhibition at 150 µM (Hepatitis B virus [27]): 42%; inhibition at 75 µM (Hepatitis B virus [28]): 27.9%; inhibition at 37.5 µM (Hepatitis B virus [29]): 20%; inhibition at 300 µM (Hepatitis B virus [30]): 56.6%; inhibition at 150 µM (Hepatitis B virus [31]): 43.7%; inhibition at 75 µM (Hepatitis B virus [32]): 37.3%; inhibition at 37.5 µM (Hepatitis B virus [33]): 27%
COc1ccc(/C=C/C(=O)O/N=C/c2cccs2)cc1OC | 574 µM | 229 µM | 2.51 | 378 µM | 1.52 | 47.6% | 40.7% | 28.4% | 17.4% | 52.6% | 41.2% | 29.6% | 19.8% | 55% | 42.8% | 29.3% | 20.5% | 97.7% | 98.7% | 101% | viability at 37.5 µM (Hepatitis B virus [21]): 114%; inhibition at 300 µM (Hepatitis B virus [22]): 14.3%; inhibition at 150 µM (Hepatitis B virus [23]): 11.8%; inhibition at 75 µM (Hepatitis B virus [24]): 7.04%; inhibition at 37.5 µM (Hepatitis B virus [25]): 0.63%; inhibition at 300 µM (Hepatitis B virus [26]): 35.4%; inhibition at 150 µM (Hepatitis B virus [27]): 20.4%; inhibition at 75 µM (Hepatitis B virus [28]): 15.3%; inhibition at 37.5 µM (Hepatitis B virus [29]): 8.58%; inhibition at 300 µM (Hepatitis B virus [30]): 52.3%; inhibition at 150 µM (Hepatitis B virus [31]): 26.9%; inhibition at 75 µM (Hepatitis B virus [32]): 22.6%; inhibition at 37.5 µM (Hepatitis B virus [33]): 18.6%
